Results taken from ChEMBL document CHEMBL1140801, “Potency and selectivity of P2/P3-modified inhibitors of cysteine proteases from trypanosomes” (Bioorg Med Chem Lett, 2008).
pKi: −log10 of the molar value.

Tests used:
[1] = test system: Trypanosoma brucei; assay: Ratio of Kinact to Ki of Trypanosoma brucei cathepsin B
In short: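 TbCatB at 40 nM was added to inhibitor dilutions (10–0.1 μM) containing 10 μM Z-Phe-Arg-AMC in buffer A. Progress curves were run for 300 s at room temperature. For hyperbolic k_obs dependence, k_inact and K_i were fitted by nonlinear regression to a two-step irreversible inhibition equation, with an [S]/K_m correction.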

[2] = target: Cruzipain (Trypanosoma cruzi) (UniProt P25779); assay: Ratio of Kinact to ki of Trypanosoma cruzi cruzain
In short: (§1)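 Cruzain at 2 nM was added to inhibitor dilutions (10 to 0.01 μM) containing 10 μM Z-Phe-Arg-AMC in buffer A. Progress curves were run for 150 s at room temperature. k_ass came from linear regression when k_obs was linear in [I]. If saturating, k_inact and K_i came from nonlinear fitting to a two-step irreversible inhibition model.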

[3] = test system: Trypanosoma brucei; assay: Ratio of Kinact to Ki of Trypanosoma brucei rhodesain
In short: (§2)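 Rhodesain at 2 nM was added to inhibitor dilutions (10 to 0.01 μM) containing 10 μM Z-Phe-Arg-AMC in buffer A. Progress curves were run for 300 s at room temperature. Linear k_obs versus [I] gave k_ass by linear regression. Hyperbolic dependence gave k_inact and K_i by nonlinear fit to a two-step irreversible mechanism.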

[4] = test system: Trypanosoma brucei; assay: (§3) Inhibition of Trypanosoma brucei rhodesain; in short: as §2
[5] = as §3; in short: as §2
[6] = target: Cruzipain (Trypanosoma cruzi, UniProt P25779); assay: (§4) Inhibition of Trypanosoma cruzi cruzain; in short: as §1
[7] = target: Cruzipain (Trypanosoma cruzi) (UniProt P25779); assay: as §4; in short: as §1
[8] = test system: Trypanosoma cruzi; assay: Antiparasitic activity against Trypanosoma cruzi in J774 macrophage; type: functional
In short: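 T. cruzi-infected J774 macrophages exposed to compound at 10 μM; read-out is how many days the macrophages survive, with macrophage toxicity also scored. Untreated infected cultures serve as control.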

[9] = test system: J774; assay: Cytotoxicity against mouse J774 macrophage; type: cell-based
In short: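 J774 macrophages infected with T. cruzi were treated with compound at 10 μM. Macrophage toxicity was scored yes/no alongside macrophage survival in days.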

Chain of Cruzipain (Trypanosoma cruzi) (P25779 123-467 limits assumed): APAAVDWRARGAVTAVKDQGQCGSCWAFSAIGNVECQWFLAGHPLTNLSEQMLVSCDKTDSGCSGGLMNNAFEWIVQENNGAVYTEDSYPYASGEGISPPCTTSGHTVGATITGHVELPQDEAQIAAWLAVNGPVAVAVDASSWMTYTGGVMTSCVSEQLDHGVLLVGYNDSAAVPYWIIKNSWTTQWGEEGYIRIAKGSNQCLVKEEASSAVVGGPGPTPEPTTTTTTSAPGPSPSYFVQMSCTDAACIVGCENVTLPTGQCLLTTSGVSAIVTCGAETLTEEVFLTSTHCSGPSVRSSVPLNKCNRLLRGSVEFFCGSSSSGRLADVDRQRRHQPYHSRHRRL
Chain of Cruzipain (P25779 whole entry): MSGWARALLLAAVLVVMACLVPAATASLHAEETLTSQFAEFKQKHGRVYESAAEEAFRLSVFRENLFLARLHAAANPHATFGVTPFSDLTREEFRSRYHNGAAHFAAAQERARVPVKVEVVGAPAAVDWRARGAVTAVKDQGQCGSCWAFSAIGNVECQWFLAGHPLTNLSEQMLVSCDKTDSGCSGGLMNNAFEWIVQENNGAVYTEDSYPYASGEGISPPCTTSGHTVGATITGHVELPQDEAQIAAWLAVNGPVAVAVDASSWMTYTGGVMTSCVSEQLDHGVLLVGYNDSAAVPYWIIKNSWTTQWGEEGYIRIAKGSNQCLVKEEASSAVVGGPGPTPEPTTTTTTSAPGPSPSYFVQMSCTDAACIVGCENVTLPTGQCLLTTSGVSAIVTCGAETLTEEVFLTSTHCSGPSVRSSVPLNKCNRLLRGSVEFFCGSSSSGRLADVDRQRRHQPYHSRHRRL

| Compound | Ratio [1] [M⁻¹ s⁻¹] | Ka [2] [M⁻¹ s⁻¹] | Ratio [3] [M⁻¹ s⁻¹] | Kinact [4] [s⁻¹] | pKi [5] | Ka [1] [M⁻¹ s⁻¹] | pKi [6] | Kinact [7] [s⁻¹] | Ratio [2] [M⁻¹ s⁻¹] | Ka [3] [M⁻¹ s⁻¹] | Survival [8] [days] | Activity [9] |
| --- | --- | --- | --- | --- | --- | --- | --- | --- | --- | --- | --- | --- |
| Cc1ccc(C[C@H](NC(=O)N2CCN(C)CC2)C(=O)N[C@H](/C=C/S(=O)(=O)c2ccccc2)CCc2ccccc2)cc1 | 10000 | 440000 | 852000 | 0.11 | 6.92 | – | – | – | – | – | – | – |
| CN1CCN(C(=O)N[C@@H](Cc2cccnc2)C(=O)N[C@H](/C=C/S(=O)(=O)c2ccccc2)CCc2ccccc2)CC1 | – | – | – | – | – | 800 | 5.44 | 0.16 | 45000 | 55000 | – | – |
| Cc1ccc(C[C@H](NC(=O)c2cc(F)cc(F)c2)C(=O)N[C@H](/C=C/S(=O)(=O)c2ccccc2)CCc2ccccc2)cc1 | – | – | 366000 | 0.011 | 7.52 | – | 6.46 | 0.012 | 34000 | – | – | – |
| O=C(N[C@@H](Cc1ccccc1)C(=O)N[C@H](/C=C/S(=O)(=O)c1ccccc1)CCc1ccccc1)c1ccccn1 | – | – | 150000 | 0.14 | 6.04 | 70 | 6.60 | 0.03 | 120000 | – | 42 | Non-toxic |
| Cc1ccc(C[C@H](NC(=O)c2ccc(C(F)(F)F)cc2)C(=O)N[C@H](/C=C/S(=O)(=O)c2ccccc2)CCc2ccccc2)cc1 | – | – | 420000 | 0.014 | 7.48 | – | 7.35 | 0.0049 | 109000 | – | – | – |
| Cc1ccc(C[C@H](NC(=O)c2ccccn2)C(=O)N[C@H](/C=C/S(=O)(=O)c2ccccc2)CCc2ccccc2)cc1 | – | – | 327000 | 0.29 | 6.06 | 60 | 5.77 | 0.027 | 16000 | – | – | – |
| CN1CCN(C(=O)N[C@@H](Cc2cccc(C(F)(F)F)c2)C(=O)N[C@H](/C=C/S(=O)(=O)c2ccccc2)CCc2ccccc2)CC1 | – | – | – | – | – | 400 | 6.77 | 0.009 | 53000 | 81000 | 42 | Toxic |
| Cc1cccc(C[C@H](NC(=O)c2ccc(C(F)(F)F)cc2)C(=O)N[C@H](/C=C/S(=O)(=O)c2ccccc2)CCc2ccccc2)c1 | – | – | 116000 | 0.005 | 7.37 | – | 7.04 | 0.0035 | 38000 | – | 8 | Toxic |
| O=C(N[C@@H](Cc1ccccc1)C(=O)N[C@H](/C=C/S(=O)(=O)c1ccccc1)CCc1ccccc1)c1ccc(C(F)(F)F)cc1 | – | – | 104000 | 0.009 | 7.06 | < 5 | 7.01 | 0.0097 | 100000 | – | 8 | Non-toxic |
| Cc1cccc(C[C@H](NC(=O)c2ccc3c(c2)OCCO3)C(=O)N[C@H](/C=C/S(=O)(=O)c2ccccc2)CCc2ccccc2)c1 | – | – | 252000 | 0.0093 | 7.43 | 650 | 7.15 | 0.001 | 14000 | – | – | – |
| CN1CCN(C(=O)N[C@@H](Cc2ccccc2)C(=O)N[C@H](/C=C/S(=O)(=O)c2ccccc2)CCc2ccccc2)CC1 [K-777] | – | – | – | – | 6.57 | 1000 | – | – | – | – | 42 | Non-toxic |
| Cc1cccc(C[C@H](NC(=O)c2ccccn2)C(=O)N[C@H](/C=C/S(=O)(=O)c2ccccc2)CCc2ccccc2)c1 | – | – | 173000 | 0.04 | 6.64 | 100 | 6.55 | 0.01 | 36000 | – | – | – |
| O=C(N[C@@H](Cc1cccc(C(F)(F)F)c1)C(=O)N[C@H](/C=C/S(=O)(=O)c1ccccc1)CCc1ccccc1)c1cc(F)cc(F)c1 | – | – | 52000 | 0.0017 | 7.48 | – | – | – | – | – | 23 | Non-toxic |
| Cc1cccc(C[C@H](NC(=O)c2cc(F)cc(F)c2)C(=O)N[C@H](/C=C/S(=O)(=O)c2ccccc2)CCc2ccccc2)c1 | 16000 | – | 456000 | 0.023 | – | – | 7.30 | 0.0052 | 105000 | – | 12 | Toxic |
| O=C(N[C@@H](Cc1ccccc1)C(=O)N[C@H](/C=C/S(=O)(=O)c1ccccc1)CCc1ccccc1)c1ccc2c(c1)OCCO2 | – | – | 223000 | 0.019 | 7.07 | 540 | 7.10 | 0.0056 | 70000 | – | – | – |
| O=C(N[C@@H](Cc1ccccc1)C(=O)N[C@H](/C=C/S(=O)(=O)c1ccccc1)CCc1ccccc1)c1cc(F)cc(F)c1 | – | – | 317000 | 0.021 | 7.18 | – | 6.01 | 0.31 | 31000 | – | 12 | Toxic |
| Cc1cccc(C[C@H](NC(=O)N2CCN(C)CC2)C(=O)N[C@H](/C=C/S(=O)(=O)c2ccccc2)CCc2ccccc2)c1 | 19000 | – | 517000 | 0.088 | 6.77 | – | 5.48 | 0.86 | 257000 | – | 42 | Non-toxic |
| Cc1ccc(C[C@H](NC(=O)c2ccc3c(c2)OCCO3)C(=O)N[C@H](/C=C/S(=O)(=O)c2ccccc2)CCc2ccccc2)cc1 | – | – | 1.57e+06 | 0.031 | 7.70 | 600 | 7.72 | 0.006 | 311000 | – | – | – |
| O=C(N[C@@H](Cc1cccc(C(F)(F)F)c1)C(=O)N[C@H](/C=C/S(=O)(=O)c1ccccc1)CCc1ccccc1)c1ccccn1 | – | – | 6000 | 0.0017 | 6.55 | 500 | 6.82 | 0.00047 | 3100 | – | – | – |
